Laboratory results published in ChEMBL document CHEMBL3108762, “Novel pyridazinone inhibitors for vascular adhesion protein-1 (VAP-1): old target-new inhibition mode” (J Med Chem, 2013).
The source made the active and inactive calls. The rule behind the calls is not given here.

Columns and labels:
[1] = target: T1, Diamine oxidase [copper-containing] (Sus scrofa) (UniProt Q9TRC7); assay: Inhibition of pig kidney DAO at 100 uM
T1 sequence (whole entry): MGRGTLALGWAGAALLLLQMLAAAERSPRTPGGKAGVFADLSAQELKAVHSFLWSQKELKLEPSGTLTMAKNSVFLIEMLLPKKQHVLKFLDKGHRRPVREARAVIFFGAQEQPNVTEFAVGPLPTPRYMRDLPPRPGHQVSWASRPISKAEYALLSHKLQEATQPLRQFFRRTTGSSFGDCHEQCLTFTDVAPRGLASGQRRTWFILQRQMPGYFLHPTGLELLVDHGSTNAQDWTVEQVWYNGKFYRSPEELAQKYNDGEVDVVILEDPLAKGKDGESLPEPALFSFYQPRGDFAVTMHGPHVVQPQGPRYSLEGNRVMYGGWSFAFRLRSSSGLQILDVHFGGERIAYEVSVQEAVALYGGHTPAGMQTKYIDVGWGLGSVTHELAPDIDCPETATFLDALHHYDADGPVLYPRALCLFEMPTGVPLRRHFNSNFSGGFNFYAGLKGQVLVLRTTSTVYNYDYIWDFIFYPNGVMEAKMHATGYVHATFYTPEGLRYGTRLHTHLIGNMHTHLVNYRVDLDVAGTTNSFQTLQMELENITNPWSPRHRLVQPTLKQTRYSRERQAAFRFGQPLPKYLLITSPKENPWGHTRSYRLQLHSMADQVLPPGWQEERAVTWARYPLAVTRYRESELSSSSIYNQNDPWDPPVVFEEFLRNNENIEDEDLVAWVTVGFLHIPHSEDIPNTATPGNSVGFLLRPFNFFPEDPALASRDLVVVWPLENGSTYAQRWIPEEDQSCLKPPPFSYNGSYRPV

[2] = target: T2, Amine oxidase [copper-containing] 3 (Rattus norvegicus) (UniProt O08590); assay: Inhibition of rat VAP-1
T2 sequence (whole entry): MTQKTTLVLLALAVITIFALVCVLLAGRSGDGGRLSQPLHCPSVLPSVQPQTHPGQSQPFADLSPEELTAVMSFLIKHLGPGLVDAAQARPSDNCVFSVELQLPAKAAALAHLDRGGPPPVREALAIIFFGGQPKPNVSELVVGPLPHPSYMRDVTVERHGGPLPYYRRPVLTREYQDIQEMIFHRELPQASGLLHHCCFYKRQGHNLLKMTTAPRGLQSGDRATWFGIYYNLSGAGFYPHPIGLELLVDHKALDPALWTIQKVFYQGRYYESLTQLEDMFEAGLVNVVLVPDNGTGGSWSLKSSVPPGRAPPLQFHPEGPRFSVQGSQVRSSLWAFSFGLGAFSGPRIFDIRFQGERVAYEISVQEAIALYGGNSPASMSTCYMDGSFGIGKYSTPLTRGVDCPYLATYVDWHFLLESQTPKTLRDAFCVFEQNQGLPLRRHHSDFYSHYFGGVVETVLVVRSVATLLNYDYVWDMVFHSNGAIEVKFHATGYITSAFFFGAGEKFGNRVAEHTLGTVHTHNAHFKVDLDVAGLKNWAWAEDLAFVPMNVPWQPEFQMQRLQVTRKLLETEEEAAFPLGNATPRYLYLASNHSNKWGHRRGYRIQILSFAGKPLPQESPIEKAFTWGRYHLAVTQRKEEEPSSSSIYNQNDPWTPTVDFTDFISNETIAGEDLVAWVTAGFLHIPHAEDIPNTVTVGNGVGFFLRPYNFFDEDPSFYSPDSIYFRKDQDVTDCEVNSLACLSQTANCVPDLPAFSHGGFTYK

Rattus norvegicus = species on record: Rattus norvegicus; assay: Inhibition of rat liver MAO using vanillic acid/tyramine as substrate at 100 uM incubated for 30 mins prior to tyramine addition measured after 1 hr by spectrophotometry
Procedure, shortened: (§1)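 Peroxidase-coupled colorimetric assay as for VAP-1, with 1 mM vanillic acid in place of 2,4-dichlorophenol and 0.5 mM tyramine (final) as substrate. Conditions: 0.2 M potassium phosphate pH 7.6, 500 μM 4-aminoantipyrine, 4 U/ml HRP, 30 min preincubation at 37 °C, then 1 h at 37 °C; A490 read. Enzymes: purified human MAO-A or MAO-B from baculovirus-infected BTI insect cells, or total MAO-A/B extracted from rat liver mitochondria. Single-concentration percent inhibition.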

Cricetinae = assay: Inhibition of hamster VAP-1
[3] = target: T3, Amine oxidase [copper-containing] 3 (Homo sapiens, UniProt Q16853); assay: Binding affinity to human recombinant VAP-1 by surface plasmon resonance analysis
T3 sequence (Q16853 whole entry): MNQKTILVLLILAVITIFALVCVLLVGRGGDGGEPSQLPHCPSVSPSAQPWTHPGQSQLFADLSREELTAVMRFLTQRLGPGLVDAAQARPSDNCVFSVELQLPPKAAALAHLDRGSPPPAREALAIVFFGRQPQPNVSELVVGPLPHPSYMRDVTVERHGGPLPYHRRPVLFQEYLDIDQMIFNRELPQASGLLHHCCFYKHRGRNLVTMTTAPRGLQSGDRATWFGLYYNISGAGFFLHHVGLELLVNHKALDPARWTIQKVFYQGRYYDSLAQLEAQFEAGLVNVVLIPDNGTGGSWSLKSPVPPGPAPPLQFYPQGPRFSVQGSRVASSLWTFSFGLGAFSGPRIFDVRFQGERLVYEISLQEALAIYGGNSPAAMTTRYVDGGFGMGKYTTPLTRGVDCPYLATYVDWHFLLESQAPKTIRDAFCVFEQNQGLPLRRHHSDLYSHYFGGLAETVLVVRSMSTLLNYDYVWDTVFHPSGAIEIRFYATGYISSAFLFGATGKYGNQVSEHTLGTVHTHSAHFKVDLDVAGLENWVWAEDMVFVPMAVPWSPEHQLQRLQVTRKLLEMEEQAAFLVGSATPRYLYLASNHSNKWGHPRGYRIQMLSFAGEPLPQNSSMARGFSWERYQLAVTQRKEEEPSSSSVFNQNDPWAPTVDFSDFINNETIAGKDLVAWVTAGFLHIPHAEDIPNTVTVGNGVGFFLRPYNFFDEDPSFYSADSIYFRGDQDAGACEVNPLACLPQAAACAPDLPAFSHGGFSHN
Procedure, shortened: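 Surface plasmon resonance binding kinetics: recombinant purified VAP-1 amine-coupled to a CM5 chip after preconcentration in 10 mM Na acetate pH 4.4 with 10 μM CuCl2.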

[4] = Inhibition of cynomolgus monkey recombinant VAP-1 transfected in CHO cells using 2,4-dichlorophenol/benzylamine as substrate incubated for 30 mins prior to benzylamine addition measured after 1 hr by spectrophotometry; assay type: cell-based, Macaca fascicularis
Procedure, shortened: (§2)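 Coupled colorimetric H2O2 assay with lysate of CHO cells stably expressing full-length VAP-1 of the listed species, dosed to give 0.6 A490/h. Conditions: 0.2 M potassium phosphate pH 7.6, 1 mM 2,4-dichlorophenol, 500 μM 4-aminoantipyrine, 4 U/ml HRP, inhibitor 1 nM–50 μM. Preincubated 30 min at 37 °C, then 1 mM benzylamine (final) for 1 h at 37 °C; A490 read, background-corrected, percent inhibition versus control, IC50 fitted; mean of two to six experiments ± SE.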

[5] = target: T3, Amine oxidase [copper-containing] 3; assay: Inhibition of human recombinant VAP-1 transfected in CHO cells using 2,4-dichlorophenol/benzylamine as substrate incubated for 30 mins prior to benzylamine addition measured after 1 hr by spectrophotometry; assay type: cell-based; procedure, shortened: as §2
[6] = target: T4, Amine oxidase [copper-containing] 3 (Mus musculus) (UniProt O70423); assay: Inhibition of mouse recombinant VAP-1 transfected in CHO cells using 2,4-dichlorophenol/benzylamine as substrate at 1 nM to 50 uM incubated for 30 mins prior to benzylamine addition measured after 1 hr by spectrophotometry; assay type: cell-based; procedure, shortened: as §2
T4 sequence (whole entry): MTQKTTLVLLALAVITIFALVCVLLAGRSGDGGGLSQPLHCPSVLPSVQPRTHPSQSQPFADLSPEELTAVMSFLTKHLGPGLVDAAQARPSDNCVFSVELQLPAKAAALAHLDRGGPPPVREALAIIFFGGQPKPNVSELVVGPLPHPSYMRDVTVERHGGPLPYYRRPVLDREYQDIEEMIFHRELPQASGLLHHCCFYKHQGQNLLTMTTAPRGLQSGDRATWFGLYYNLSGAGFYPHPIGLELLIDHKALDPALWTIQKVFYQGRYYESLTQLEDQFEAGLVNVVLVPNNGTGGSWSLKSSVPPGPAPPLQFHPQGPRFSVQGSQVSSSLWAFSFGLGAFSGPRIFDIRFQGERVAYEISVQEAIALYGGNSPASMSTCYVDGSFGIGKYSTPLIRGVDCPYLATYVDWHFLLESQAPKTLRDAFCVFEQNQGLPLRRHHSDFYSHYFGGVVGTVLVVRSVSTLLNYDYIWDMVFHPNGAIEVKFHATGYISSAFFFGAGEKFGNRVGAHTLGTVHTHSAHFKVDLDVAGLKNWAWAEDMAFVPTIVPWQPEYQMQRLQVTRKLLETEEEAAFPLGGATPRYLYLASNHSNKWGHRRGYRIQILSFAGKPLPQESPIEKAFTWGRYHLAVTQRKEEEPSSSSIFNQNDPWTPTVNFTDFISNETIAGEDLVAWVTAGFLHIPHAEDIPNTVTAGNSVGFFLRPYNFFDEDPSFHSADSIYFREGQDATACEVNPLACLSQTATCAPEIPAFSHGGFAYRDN

MAO-B = target: T5, MAO-B (Homo sapiens, UniProt P27338); assay: Inhibition of human recombinant MAO-B expressed in baculovirus infected BTI insect cells using vanillic acid/tyramine as substrate at 20 uM incubated for 30 mins prior to tyramine addition measured after 1 hr by spectrophotometry; conditions: probe tyramine (with vanillic acid); procedure, shortened: as §1
T5 sequence (P27338 whole entry): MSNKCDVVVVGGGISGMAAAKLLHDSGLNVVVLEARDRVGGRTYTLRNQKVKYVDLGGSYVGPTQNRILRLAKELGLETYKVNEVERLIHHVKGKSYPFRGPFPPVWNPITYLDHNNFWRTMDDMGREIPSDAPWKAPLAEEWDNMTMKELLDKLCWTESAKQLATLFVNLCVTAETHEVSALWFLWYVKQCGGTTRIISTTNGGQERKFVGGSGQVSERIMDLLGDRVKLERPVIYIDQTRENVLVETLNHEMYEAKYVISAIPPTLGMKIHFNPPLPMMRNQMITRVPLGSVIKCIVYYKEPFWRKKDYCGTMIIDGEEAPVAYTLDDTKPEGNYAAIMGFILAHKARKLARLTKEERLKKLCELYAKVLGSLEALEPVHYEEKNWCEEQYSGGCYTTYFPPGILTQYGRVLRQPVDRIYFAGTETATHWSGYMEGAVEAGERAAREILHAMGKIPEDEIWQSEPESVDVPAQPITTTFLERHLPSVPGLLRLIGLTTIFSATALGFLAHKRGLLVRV

MAO-A = target: T6, MAO-A (Homo sapiens, UniProt P21397); assay: Inhibition of human recombinant MAO-A expressed in baculovirus infected BTI insect cells using vanillic acid/tyramine as substrate at 20 uM incubated for 30 mins prior to tyramine addition measured after 1 hr by spectrophotometry; conditions: probe tyramine (with vanillic acid); procedure, shortened: as §1
T6 sequence (P21397 whole entry): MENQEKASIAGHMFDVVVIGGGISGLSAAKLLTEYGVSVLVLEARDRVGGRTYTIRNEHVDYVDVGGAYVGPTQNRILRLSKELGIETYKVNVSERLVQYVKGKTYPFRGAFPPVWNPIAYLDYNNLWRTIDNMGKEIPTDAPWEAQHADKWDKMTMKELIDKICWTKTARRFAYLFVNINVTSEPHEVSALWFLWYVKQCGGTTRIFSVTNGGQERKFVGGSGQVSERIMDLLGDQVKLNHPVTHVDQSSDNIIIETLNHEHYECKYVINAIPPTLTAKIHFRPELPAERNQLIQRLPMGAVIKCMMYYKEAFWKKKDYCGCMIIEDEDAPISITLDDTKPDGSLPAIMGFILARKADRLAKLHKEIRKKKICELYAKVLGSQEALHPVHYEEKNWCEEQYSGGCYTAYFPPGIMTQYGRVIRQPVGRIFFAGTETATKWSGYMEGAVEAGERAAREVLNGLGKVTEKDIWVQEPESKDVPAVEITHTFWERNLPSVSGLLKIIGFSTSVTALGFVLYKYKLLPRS

Cavia porcellus = species on record: Cavia porcellus; assay: Inhibition of guinea pig VAP-1
[7] = target: T1, Diamine oxidase [copper-containing] (Sus scrofa); assay: Inhibition of pig kidney DAO at 50 uM

Compound	inhibition [1] [%]	inhibition [2]	inhibition (Rattus norvegicus) [%]	inhibition (Cricetinae)	Kd [3] [nM]	IC50 [4] [nM]	IC50 [5] [nM]	inhibition [6] [%]	inhibition at 1 h, 20 µM (MAO-B) [%]	inhibition at 1 h, 20 µM (MAO-A) [%]	inhibition (Cavia porcellus)	inhibition [7] [%]
O=c1cc(NC2CCCCC2)c(-c2nc[nH]n2)nn1-c1ccccc1	40	inactive	3	inactive	170	130	71	24	13	4	inactive	–
CC(C)Nc1cc(=O)n(-c2ccccc2)nc1-c1nc[nH]n1	30	inactive	8	inactive	200	250	290	10	–	–	inactive	–
CN1CCN(c2ccc(Nc3cc(=O)n(-c4ccc(Cl)cc4)nc3-c3nc[nH]n3)cc2)CC1	–	inactive	18	inactive	–	26	20	23	1	3	inactive	36
